Activity calls are given as the source filed them.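 The calls were made as follows, unless noted: active = fluorescence slope after compound addition differing from the mean of all tested samples at 99.7% confidence, mostly higher but some lower; inactive = the rest.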
Legend:
[1] = inhibitors of TNFa-induced NFkB p65 translocation, primary screen, imaging, HUVEC, MLSMR starter and 10KST1 sets (AID 438;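 active = inhibition above 20% together with a positive visual image hit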;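 also: compound added about 3h40 before a 20 min TNFalpha stimulation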;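 as to inhibition: signal is the nuclear over cytoplasmic p65 intensity ratio per well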); conditions: HUVEC TNFa-induced p65 nuclear translocation; cell count: measured here: nuclei count (cytotoxicity indicator), at 2.08 µM; inhibition: at 2 µM, stronger effect = higher value, 0% TNFa-plus-vehicle, 100% no-TNFa wells
[2] = reduction of polyQ htt aggregates in cells – imaging, exon1htt(103Q)mCFP cells, high-content imaging, primary screen (AID 483;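 active = visual image review flags a hit and inhibition of aggregation exceeds 20%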;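 also: compound exposure lasted 3 days before fixation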;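 as to nuclei count: percent of the per-plate median nuclei count of sample wells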); conditions: exon1htt(103Q)mCFP cell line, aggregate imaging, at 2 µM; inhibition of aggregation: stronger effect = higher value; nuclei count: measured here: cell count, toxicity
[3] = endothelial E-selectin expression blockers – imaging, HUVEC, immunofluorescence, MLSMR starter and 10KST1 sets, primary screen (AID 487;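 active = visually confirmed hit in the image check and inhibition above 20%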;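 as to inhibition: signal is fraction of cell area covered by stained E-selectin grains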;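 as to nuclei count: 100% = median nuclei count of all wells on the same plate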); conditions: HUVEC TNFalpha-induced E-selectin immunofluorescence imaging, at 2 µM; inhibition: stronger effect = higher value; nuclei count: measured here: cell number, toxicity
[4] = target: Voltage-gated potassium channel subunit beta-2 (Rattus norvegicus) (UniProt P62483); experiment: inhibitors of rat Kvbeta2 reductase activity – biochemical, NADPH fluorescence, primary screen (AID 622;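 active = fluorescence slope higher than the sample average by over 3 SD, cut at about -0.22 in these data, passing the limit was not always enough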;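 also: slope of raw intensity against log time taken from 70 to 1610 s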); conditions: recombinant KvBeta, 4-cyanobenzaldehyde reduction, at 10 µM, stronger effect = higher value
Voltage-gated potassium channel subunit beta-2 (Rattus norvegicus), sequence (P62483 whole entry, looked up): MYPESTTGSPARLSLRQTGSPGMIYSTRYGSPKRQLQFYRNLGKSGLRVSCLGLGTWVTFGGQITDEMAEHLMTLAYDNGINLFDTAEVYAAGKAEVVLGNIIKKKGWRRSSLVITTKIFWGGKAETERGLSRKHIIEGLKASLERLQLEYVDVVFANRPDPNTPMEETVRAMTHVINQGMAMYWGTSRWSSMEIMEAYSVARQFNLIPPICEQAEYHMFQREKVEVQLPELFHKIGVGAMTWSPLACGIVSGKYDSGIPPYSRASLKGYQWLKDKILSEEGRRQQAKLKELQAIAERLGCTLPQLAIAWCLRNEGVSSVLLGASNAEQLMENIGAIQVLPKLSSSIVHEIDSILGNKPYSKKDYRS

[5] = target: Voltage-gated potassium channel subunit beta-2 (Rattus norvegicus) (UniProt P62483); experiment: enhancers of rat Kvbeta2 NADPH turnover – biochemical, NADPH fluorescence, primary screen (AID 623;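 active = NADPH fluorescence slope more negative than the mean of all samples by about 3 SD, 99.7% confidence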;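 also: fluorescence intensity change per second fitted from 20 to 320 s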); conditions: Recombinant KvBeta, NADPH fluorescence decrease slope, 10 min; at 10 µM; stronger effect = lower value
[6] = target: Muscarinic acetylcholine receptor M4 (Homo sapiens) (UniProt P08173); experiment: M4-linked GIRK flux change, two-sided – cell-based, HEK293 M4/GIRK, thallium flux, BTC-AM, M4 allosteric agonist project, primary screen (AID 625); conditions: at 10 µM, actives lie on both sides;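 also: thallium influx through GIRK channels coupled to M4 in HEK293 cells with BTC-AM dye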
Muscarinic acetylcholine receptor M4 (Homo sapiens), sequence (P08173 whole entry, looked up): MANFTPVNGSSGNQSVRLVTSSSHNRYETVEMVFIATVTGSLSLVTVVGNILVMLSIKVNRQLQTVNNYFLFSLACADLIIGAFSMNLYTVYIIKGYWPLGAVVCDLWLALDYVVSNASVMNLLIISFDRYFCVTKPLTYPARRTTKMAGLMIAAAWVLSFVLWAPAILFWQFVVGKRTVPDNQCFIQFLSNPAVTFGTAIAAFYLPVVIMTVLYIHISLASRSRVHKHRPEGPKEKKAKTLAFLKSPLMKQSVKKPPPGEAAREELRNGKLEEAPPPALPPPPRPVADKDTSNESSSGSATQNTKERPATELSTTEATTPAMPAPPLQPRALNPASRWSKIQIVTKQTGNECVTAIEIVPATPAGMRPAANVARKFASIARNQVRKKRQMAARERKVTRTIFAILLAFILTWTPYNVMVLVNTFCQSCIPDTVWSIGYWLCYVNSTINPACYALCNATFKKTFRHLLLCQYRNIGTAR
Summary of the method: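 Assay system: HEK293 cells with M4 receptor and GIRK channels / Controls: carbachol and DMSO controls / Schedule: 1 h dye loading, 2 min kinetic read / Technique: kinetic fluorescence with BTC-AM dye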

[7] = blockers of RIG-like receptor reporter activation – cell-based, Sendai virus stimulus, luciferase, 10K MLSCN set, TLR/RLR signaling modifier project, primary screen (AID 602276;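 active = inhibition at or above 50% at 10 µM; inactive = inhibition below 50%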;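 also: firefly luciferase from ISG56 promoter only with Renilla not read in this screen; 0% = Sendai virus plus DMSO and 100% = medium plus DMSO without virus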); conditions: HEK293 RL24 IRF3 luciferase reporter, at 10 µM, stronger effect = higher value
[8] = TLR3 IRF3 reporter activation blockers – cell-based, poly I:C stimulus, luciferase, 10K MLSCN set, primary screen (AID 602277;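 active = inhibition of the reporter signal at or above 50%; inactive = inhibition below 50%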); conditions: HEK293-TLR3 RL24 IRF3 luciferase reporter, at 10 µM, stronger effect = higher value

Structure (SMILES) | cell count [1] | inhibition [1] | inhibition of aggregation [2] | nuclei count [2] | inhibition [3] | nuclei count [3] | fluorescence slope [4] | NADPH fluorescence slope [5] | fluorescence slope [6] | inhibition [7] | inhibition [8]
C=CCn1c(SCc2ccc3nonc3c2)nnc1-c1cccs1 | 644 | -14% (inactive) | 3.4% (inactive) | 91.6% | 13.9% (inactive) | 92.9% | -0.384 (inactive) | 4.9e-05 (inactive) | 0.00442 (inactive) | 15% (inactive) | 17.7% (inactive)
c1cncc(-c2nnc(-c3ccco3)o2)c1 | 383 | -1.1% (inactive) | -27% (inactive) | 116% | 3.9% (inactive) | 95.6% | -0.532 (inactive) | -1.2e-05 (inactive) | 0.00567 (inactive) | -1.51% (inactive) | -11.7% (inactive)
Cc1ccc(OCC(=O)NCCN2CCCC2)cc1 | 424 | 0% (inactive) | 5% (inactive) | 101% | -65.5% (inactive) | 102% | -0.404 (inactive) | -0.000132 (inactive) | 0.00568 (inactive) | 15.6% (inactive) | 28% (inactive)
Cc1nc(SCC(=O)c2c[nH]c3ccccc23)n[nH]1 | 339 | -6.5% (inactive) | -7.8% (inactive) | 103% | -81.8% (inactive) | 76.3% | -0.472 (inactive) | -6.1e-05 (inactive) | 0.00544 (inactive) | 17.1% (inactive) | 14.3% (inactive)
CCN(CC)S(=O)(=O)c1ccc(C(=O)Oc2ccc3c(c2)OCO3)cc1 | 603 | -8.9% (inactive) | -5% (inactive) | 108% | -19.8% (inactive) | 110% | -0.477 (inactive) | 1.4e-07 (inactive) | 0.00717 (inactive) | 1.83% (inactive) | 9.42% (inactive)
CCOC(=O)C1=C(CC)Nc2ccccc2N=C1NC(=O)Nc1ccccc1OC | 485 | -12.3% (inactive) | 7.2% (inactive) | 116% | -15% (inactive) | 119% | -0.593 (inactive) | 2.9e-06 (inactive) | 0.00703 (inactive) | 26.2% (inactive) | 38.4% (inactive)
C=CCOc1ccc(/C(O)=C2\C(=O)C(=O)N(CCOC)C2c2cccnc2)cc1 (stereo not drawn) | 640 | 3.4% (inactive) | 14.8% (inactive) | 105% | 4% (inactive) | 101% | -0.336 (inactive) | -4.4e-05 (inactive) | 0.00592 (inactive) | 6.88% (inactive) | 15.7% (inactive)
Cn1cccc1C1NC(=O)c2c(sc3c2CCC(C(C)(C)C)C3)N1 (stereo not drawn) | 495 | 1.7% (inactive) | -10.6% (inactive) | 93% | -107% (inactive) | 127% | -0.19 (inactive) | -1.5e-05 (inactive) | 0.00584 (inactive) | -3.95% (inactive) | -48.7% (inactive)
O=C(CCn1c(=O)sc2ccccc21)NC1=NCCS1 | 620 | -25.8% (inactive) | 8.6% (inactive) | 102% | -118% (inactive) | 121% | -0.464 (inactive) | 8e-05 (inactive) | 0.00544 (inactive) | -9.67% (inactive) | -5.87% (inactive)
Cc1cc2c(c(=O)n1CCN(C)C)C(c1ccncc1)C(C#N)=C(N)O2 (stereo not drawn) | 552 | 7.7% (inactive) | 5% (inactive) | 102% | -74% (inactive) | 155% | -0.484 (inactive) | -1.3e-05 (inactive) | 0.00498 (inactive) | 5.86% (inactive) | 8.13% (inactive)
COCCSc1ccccc1C(=O)Nc1cc(C)on1 | 587 | 3.3% (inactive) | -4.3% (inactive) | 92.3% | 22.8% (inactive) | 90.6% | -0.568 (inactive) | -2.5e-05 (inactive) | 0.00516 (inactive) | 14.3% (inactive) | 20.9% (inactive)
Cc1sc2nc(SCC(=O)NCc3ccco3)n(CCc3ccccc3)c(=O)c2c1C | 589 | -17.7% (inactive) | -11.6% (inactive) | 101% | -45.3% (inactive) | 108% | -0.394 (inactive) | 5.5e-06 (inactive) | 0.0086 (inactive) | 13.1% (inactive) | 0.6% (inactive)
CC1(c2ccc(OC(F)F)cc2)NC(=O)N(CC(=O)Nc2ccc3c(c2)OCO3)C1=O (stereo not drawn) | 404 | -6.6% (inactive) | -11.2% (inactive) | 109% | -7.1% (inactive) | 107% | -0.576 (inactive) | -6.3e-05 (inactive) | 0.00647 (inactive) | -3.26% (inactive) | 2.25% (inactive)
COc1ccc(NC(=O)Cn2nnc(-c3ccccc3N)n2)cc1OC | 656 | -6.1% (inactive) | 19.9% (inactive) | 100% | -51.2% (inactive) | 121% | -0.595 (inactive) | 1e-05 (inactive) | 0.00531 (inactive) | 17.6% (inactive) | 14.6% (inactive)
O=C(CSc1ncnc2sc3c(c12)CCCCC3)NCc1ccco1 | 354 | -5.1% (inactive) | -11.3% (inactive) | 93.9% | -196% (inactive) | 128% | -0.472 (inactive) | -1.4e-05 (inactive) | 0.0063 (inactive) | 17.7% (inactive) | 35.5% (inactive)
CC(C)(C)c1ccccc1NC(=O)c1cccnc1 | 224 | -5.6% (inactive) | 28.5% (inactive) | 91.8% | -81.8% (inactive) | 89.7% | -0.533 (inactive) | -2.2e-05 (inactive) | 0.00439 (inactive) | 15.7% (inactive) | 19.9% (inactive)
O=c1cc(-c2ccc(Cl)cc2)[nH][nH]1 | 523 | -2.4% (inactive) | 10.1% (inactive) | 104% | 54.7% (inactive) | 47.1% | -0.27 (inactive) | -4.3e-05 (inactive) | 0.00862 (inactive) | 15.8% (inactive) | -16.8% (inactive)
COC(=O)c1ccccc1NC(=O)c1cc(-c2ccc(OC)c(OC)c2)on1 | 443 | -28.4% (inactive) | -3.3% (inactive) | 104% | -29.1% (inactive) | 111% | -0.269 (inactive) | -3.4e-05 (inactive) | 0.00826 (inactive) | 3.07% (inactive) | 5.03% (inactive)
CCOC(=O)N1CCN(CC(=O)Nc2c(C(=O)OC)[nH]c3cccc(Cl)c23)CC1 | 556 | -15.5% (inactive) | -5.4% (inactive) | 96.1% | -23.3% (inactive) | 94% | -0.214 (inactive) | -2.3e-05 (inactive) | 0.00534 (inactive) | 20% (inactive) | -2.65% (inactive)
CC(C)OC(=O)CSc1nnc(Cc2ccccc2)n1Cc1ccco1 | 726 | 28.5% (active) | -13% (inactive) | 106% | 44% (inactive) | 100% | -0.419 (inactive) | -2.4e-05 (inactive) | 0.0048 (inactive) | 10.9% (inactive) | 6.75% (inactive)
Cc1nc(=S)n(-c2ccccc2)[nH]1 | 638 | -5% (inactive) | 16.1% (inactive) | 113% | -31.2% (inactive) | 120% | -0.538 (inactive) | -1.9e-05 (inactive) | 0.00665 (inactive) | 11.3% (inactive) | 10.6% (inactive)
COc1ccc(Cl)cc1C(=O)n1nc(C)cc1C | 346 | -3.3% (inactive) | -15% (inactive) | 106% | -31% (inactive) | 118% | -0.355 (inactive) | -1.5e-05 (inactive) | 0.00581 (inactive) | -16.7% (inactive) | -14.6% (inactive)
CCn1c(CCNC(=O)c2ccc(OC)c(OC)c2)nc2ccccc21 | 275 | -8.5% (inactive) | -14.6% (inactive) | 95.7% | 3.1% (inactive) | 88.5% | -0.468 (inactive) | -3.6e-05 (inactive) | 0.00543 (inactive) | 15.9% (inactive) | 6.06% (inactive)
CCOC(=O)/C=C(\C)Sc1cc(=O)oc2ccccc12 | 571 | 18.4% (inactive) | -8.4% (inactive) | 93.3% | -103% (inactive) | 126% | -0.549 (inactive) | -6e-05 (inactive) | 0.00418 (inactive) | 25.8% (inactive) | 47.5% (inactive)
Cc1ccc(-c2c3c(=O)n(C)c(=O)n(C)c3cn2CCCN2CCOCC2)cc1 | 761 | 4.5% (inactive) | 1.2% (inactive) | 92.9% | -32% (inactive) | 116% | -0.414 (inactive) | 2.2e-05 (inactive) | 0.00744 (inactive) | 10.9% (inactive) | 18.9% (inactive)
O=C(C1CCC1)N1CCc2cc(S(=O)(=O)N3CCc4ccccc4C3)ccc21 | 299 | 0% (inactive) | 8.8% (inactive) | 113% | -0.1% (inactive) | 118% | -0.411 (inactive) | 7.8e-05 (inactive) | 0.00795 (inactive) | -7.83% (inactive) | 4.09% (inactive)
CC1CC(C)CN(CCCNC(=O)COc2cc(=O)n(C)c3ccccc23)C1 (stereo not drawn) | 347 | 3.3% (inactive) | -17.3% (inactive) | 99% | -10.4% (inactive) | 122% | -0.408 (inactive) | -7e-05 (inactive) | 0.00505 (inactive) | 11.3% (inactive) | 36.3% (inactive)
O=C(O)C1C2C=CC(O2)C1C(=O)NCc1ccc(Cl)cc1 (stereo not drawn) | 714 | -7.5% (inactive) | 22.6% (inactive) | 95.5% | 16.4% (inactive) | 100% | -0.531 (inactive) | -3.3e-05 (inactive) | 0.0043 (inactive) | 11.9% (inactive) | 5.33% (inactive)

Reference: PubChem BioAssay
